Results as given in ChEMBL document CHEMBL1124794, “Synthesis, chemistry, and antineoplastic activity of alpha-halopyridinium salts: potential pyridone prodrugs of acylated vinylogous carbinolamine tumor inhibitors” (J Med Chem, 1990).

Tests used:
[1] = test system: L1210; assay: In vivo activity against murine L1210 tumor system at the dose of 50 mg/kg, activity expressed as %T/C.; assay type: functional, Mus musculus
Method in brief: (§1)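 L1210 lymphocytic leukemia: ascitic fluid with ca. 10^6 cells injected ip into CD2F1 mice. Dosing started 24 h after inoculation and was repeated daily for five doses in total, from solutions or suspensions made fresh each day. Toxicity day survivors were scored on day 5. Body weight difference is day 5 minus day 1. %T/C is based on median survival time versus controls.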

[2] = test system: P388; assay: In vivo activity against P388 Lymphocytic Leukemia in CD2F1 mice at the dose of 12.5 mg/kg, activity expressed as % T/C; assay type: functional, Mus musculus
Method in brief: (§2)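 CD2F1 mice were inoculated with ascitic fluid holding ca. 10^6 P388 cells. Drug was given daily from 24 h after inoculation, from solutions or suspensions made fresh each day, some as a saline suspension. TDS is survivors/initial animals on day 5. BWD is body weight on day 5 minus day 1. %T/C compares median survival of treated and control mice.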

[3] = test system: L1210; assay: In vivo activity against murine L1210 tumor system at the dose of 25 mg/kg, activity expressed as body weight difference; assay type: functional, Mus musculus; method in brief: as §1
[4] = test system: P388; assay: In vivo activity against P388 Lymphocytic Leukemia in CD2F1 mice at the dose of 25 mg/kg, activity expressed as % T/C; assay type: functional, Mus musculus; method in brief: as §2
[5] = test system: P388; assay: In vivo activity against P388 Lymphocytic Leukemia in CD2F1 mice at the dose of 12.5 mg/kg, activity expressed as KE; assay type: functional, Mus musculus
[6] = Effect of Ionic strength (1.0M NaCl)on the hydrolysis of pyridinium Moity in 0.02 M buffer concentration, pH 7.4,25 degree C; assay type: ADME
Method in brief: (§3)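 Pyridinium salt in 0.02 M phosphate buffer, pH 7.4, 25 °C, with NaCl varied 0.10–1.0 M. Loss of the pyridinium chromophore's UV absorbance maximum (conversion to pyridone) followed over time. Pseudo-first-order kobs and half-life derived from that decay.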

[7] = test system: P388; assay: In vivo activity against P388 Lymphocytic Leukemia in CD2F1 mice at the dose of 50 mg/kg, activity expressed as TDS; 6/6; assay type: functional, Mus musculus; method in brief: as §2
[8] = test system: P388; assay: In vivo activity against P388 Lymphocytic Leukemia in CD2F1 mice at the dose of 25 mg/kg, activity expressed as TDS; 6/6; assay type: functional, Mus musculus; method in brief: as §2
[9] = Half life at the pH 6.0; assay type: ADME; settings: buffer
Method in brief: (§4)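 Bis-carbamate in acetonitrile–water (1:1; buffer added to a 0.5 mg/mL acetonitrile solution), 0.05 M buffer, ionic strength 0.136 (KCl), 25 ± 0.1 °C. Buffers: phosphate pH 2.0; citrate pH 3.0–3.5; succinate pH 4.0; acetate pH 5.0; phosphate pH 6.0–8.0; borate pH 9.0; carbonate pH 10.0. HPLC bis-carbamate peak-area loss, ln(area0/areat) vs time slope = kobs. Duplicates averaged.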

[10] = test system: L1210; assay: In vivo activity against murine L1210 tumor system at the dose of 50 mg/kg, activity expressed as KE; assay type: functional, Mus musculus; method in brief: as §1
[11] = test system: L1210; assay: In vivo activity against murine L1210 tumor system at the dose of mg/kg, activity expressed as KE; assay type: functional, Mus musculus; method in brief: as §1
[12] = Effect of phosphate buffer on the hydrolysis of alpha Fluoropyridinium Moity at the concentration of 0.02M, pH 8.0, 25 degree C; assay type: ADME
Method in brief: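 α-Fluoropyridinium hydrolysis to pyridone in phosphate buffer at 0.02, 0.05 or 0.10 M, pH 6.5 or 8.0, ionic strength […] °C. Pyridinium UV absorbance maximum followed with time to give pseudo-first-order kobs and half-life.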

[13] = Half life at the pH 8.0; assay type: ADME; settings: buffer
[14] = test system: P388; assay: In vivo activity against P388 Lymphocytic Leukemia in CD2F1 mice at the dose of 50 mg/kg, activity expressed as % T/C; assay type: functional, Mus musculus; method in brief: as §2
[15] = Half life at the ionic strength 1.0 M NaCl; assay type: ADME; method in brief: as §3
[16] = Half life at the buffer concentration of 0.05 M.; assay type: ADME
[17] = Half life at the pH 7.4; assay type: ADME; settings: buffer
[18] = test system: MX1; assay: In vivo activity against murine MX-1 tumor system at the dose of 150 mg/kg, activity expressed as TDS; 0/6; assay type: functional, Mus musculus
[19] = test system: P388; assay: In vivo activity against P388 Lymphocytic Leukemia in CD2F1 mice at the dose of 50 mg/kg, activity expressed as KE; assay type: functional, Mus musculus
[20] = test system: P388; assay: In vivo activity against P388 Lymphocytic Leukemia in CD2F1 mice at the dose of 12.5 mg/kg, activity expressed as TDS; 6/6; assay type: functional, Mus musculus; method in brief: as §2
[21] = test system: L1210; assay: In vivo activity against murine L1210 tumor system at the dose of 100 mg/kg, activity expressed as body weight difference; T-C; assay type: functional, Mus musculus; method in brief: as §1
[22] = test system: P388; assay: In vivo activity against P388 Lymphocytic Leukemia in CD2F1 mice at the dose of 200 mg/kg, activity expressed as body weight difference; T-C; assay type: functional, Mus musculus; method in brief: as §2
[23] = In vivo activity against murine M5076 tumor system at the dose of 36 mg/kg, activity expressed as %T/C.; assay type: functional, Mus musculus
Method in brief: (§5)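 M5076: ascitic fluid with ca. 10^6 cells inoculated ip into CD2F1 mice. Dosing started 24 h after inoculation and was then given every 4 days for four doses in total, from solutions or suspensions made fresh each day. Toxicity day survivors were scored on day 5. Body weight difference is day 14 minus day 1. %T/C is based on median survival time versus controls.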

[24] = In vivo activity against murine M5076 tumor system at the dose of 36 mg/kg, activity expressed as TDS; 10/10; assay type: functional, Mus musculus; method in brief: as §5
[25] = test system: L1210; assay: In vivo activity against murine L1210 tumor system at the dose of 60 mg/kg, activity expressed as TDS; 6/6; assay type: functional, Mus musculus; method in brief: as §1
[26] = Effect of phosphate buffer on carbamate hydrolysis in acetonitrile-water at the concentration of 0.025 M on pH 3.0, 25 degree C.; assay type: ADME; settings: in the assay text read “citrate buffer” for “phosphate buffer”
Method in brief: (§6)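 Bis-carbamate in acetonitrile–water (1:1), 25 ± 0.1 °C. Citrate buffer at pH 3.0 or phosphate buffer at pH 7.4, at 0.01, 0.025 or 0.05 M, ionic strength 0.136 (KCl). Kinetics followed by HPLC as the decrease in bis-carbamate peak area. The regression slope of ln(area0/areat) vs time gave pseudo-first-order kobs. Duplicates averaged.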

[27] = test system: P388; assay: In vivo activity against P388 Lymphocytic Leukemia in CD2F1 mice at the dose of 100 mg/kg, activity expressed as TDS; 5/6; assay type: functional, Mus musculus; method in brief: as §2
[28] = Effect of pH on carbamate hydrolysis in 0.05 M buffer concentration at the pH 3.0, 25 degree C.; assay type: ADME; method in brief: as §4
[29] = Effect of pH on carbamate hydrolysis in 0.05 M buffer concentration at the pH 3.5, 25 degree C.; assay type: ADME; method in brief: as §4
[30] = Effect of pH on carbamate hydrolysis in 0.05 M buffer concentration at the pH 8.0, 25 degree C.; assay type: ADME; method in brief: as §4
[31] = In vivo activity against murine M5076 tumor system at the dose of 36 mg/kg, activity expressed as body weight difference; T-C; assay type: functional, Mus musculus; method in brief: as §5
[32] = test system: P388; assay: In vivo activity against P388 Lymphocytic Leukemia in CD2F1 mice at the dose of 200 mg/kg, activity expressed as TDS; 6/6; assay type: functional, Mus musculus; method in brief: as §2
[33] = Effect of phosphate buffer on carbamate hydrolysis in acetonitrile-water at the concentration of 0.05 M on pH 7.4, 25 degree C.; method in brief: as §6

Row | half-life [9] [min] | half-life [13] [min] | half-life [16] [min] | half-life [17] [min] | SMILES | T/C [2] [%] | T/C [4] [%] | KE [5] | TDS [7] | TDS [8] | T/C [14] [%] | KE [19] | TDS [20] | also measured
1 | 158 | 13.3 | 34.6 | 20.5 | CC(C)NC(=O)OCc1c(COC(=O)NC(C)C)c(-c2cc[n+](C)c(F)c2)n2c1CCC2.[I-] | 149 | 141 | 0.75 | 6 | 6 | 157 | 1.32 | 6 | T/C [1]: 118%; BWD [3]: 0.6 g; K obs [6]: 0.007 min⁻¹; KE [10]: -1.94; KE [11]: -2.08; K obs [12]: 0.0132 min⁻¹; half-life [15]: 99.1 min; TDS [18]: 0
2 | 51.4 | 54.1 | 53.5 | 53.5 | CC(C)NC(=O)OCc1c(COC(=O)NC(C)C)c(-c2ccn(C)c(=O)c2)n2c1CCC2 | 116 | 130 | -1.39 | 6 | 6 | 132 | -0.38 | 6 | BWD [21]: -4.2 g; BWD [22]: -1.4 g; T/C [23]: 117%; TDS [24]: 10; TDS [25]: 6; K obs [26]: 0.0342 min⁻¹; TDS [27]: 5; K obs [28]: 0.0304 min⁻¹; K obs [29]: 0.0214 min⁻¹; K obs [30]: 0.0128 min⁻¹; BWD [31]: 1.8 g; TDS [32]: 6; k obs [33]: 0.000217 s⁻¹
